Activity calls are given as the source filed them. The calls are words filed in the database; no cut-off is given here.
Experiments:
Mus musculus [1] = assay: Antihypersensitivity activity against TNCB-induced atopic dermatitis in BALB/c mouse ear assessed as inhibition of ear thickness at 0.5 mg/ear applied topically three times per week 30 min TNCB post challenge measured on day 11 onwards; format: functional
Outline: (§1)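 BALB/c mice sensitized with 10 μL 0.3% TNCB in acetone on both inner ears at day −7, then re-challenged at the same site three times per week over days 0–21. Ear thickness measured by digital micrometer. Edema is the difference between naive and inflamed ear thickness. Inhibition calculated relative to the control group.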

Mus musculus [2] = assay: Antihypersensitivity against TNCB-induced contact hypersensitivity in BALB/c mouse ear assessed as inhibition of edema at 0.5 mg/ear applied tropically after 30 mins, 24 hrs and 48 hrs of TNCB challenge measured after 72 hrs relative to control; format: functional
Outline: (§2)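 Female BALB/c mice (7–9 weeks) challenged on each ear with 10 μL 1% TNCB in acetone six days after sensitization. Compounds given at 0.5 mg/ear in EtOH–H2O 8:2 at 30 min, 24 h and 48 h. Ear thickness measured by micrometer at 24 and 72 h. Edema is inflamed minus naive thickness; inhibition versus control. Dunnett's test.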

Mus musculus [3] = assay: Antihypersensitivity against TNCB-induced contact hypersensitivity in BALB/c mouse ear assessed as inhibition of edema at 0.5 mg/ear applied […] after 30 mins, 24 hrs and 48 hrs of TNCB challenge measured after 24 hrs relative to control; format: functional; outline: as §2
RAW264.7 [4] = assay: Antiinflammatory activity in mouse RAW264.7 cells assessed as inhibition of LPS-induced MMP9 expression by Western blotting; format: functional, cell-based
Outline: (§3)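 RAW 264.7 cells were plated at 2×10^5 cells/mL and switched to DMEM with 0.5% FBS when subconfluent. They were pretreated 1 h with compound (25, 50, 100 μM) or PBS vehicle, then given LPS 1 μg/mL. Cells were lysed after 24 h. MMP-9 was measured by Western blot, normalized to β-actin, with % inhibition versus control. Three experiments.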

Mus musculus [5] = species on record: Mus musculus; assay: Antihypersensitivity activity against TNCB-induced contact hypersensitivity in BALB/c mouse ear assessed as decrease IL1-beta levels at 0.5 mg/ear measured at 24 hrs by ELISA relative to control; format: functional
Outline: (§4)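 Acute CHS: female BALB/c mice challenged with 1% TNCB (10 μL/ear). Topical treatment at 30 min, 24 h and 48 h: compounds 0.5 mg/ear, dexamethasone 0.025 mg/ear. Ears collected at 24 and 72 h and homogenized. Cytokines measured by ELISA in triplicate and expressed as pg/mL. n ≥4 animals; Dunnett's test versus control.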

Mus musculus [6] = species on record: Mus musculus; assay: Antihypersensitivity activity against TNCB-induced contact hypersensitivity in BALB/c mouse ear assessed as decrease IL1-beta levels at 0.5 mg/ear measured at 72 hrs by ELISA relative to control; format: functional; outline: as §4
RAW264.7 [7] = assay: Antiinflammatory activity in mouse RAW264.7 cells assessed as inhibition of LPS-induced MMP9 expression at 25 uM by Western blotting relative to control; format: functional; outline: as §3
Mus musculus [8] = species on record: Mus musculus; assay: Antihypersensitivity activity against TNCB-induced contact hypersensitivity in BALB/c mouse ear assessed as decrease IL2 levels at 0.5 mg/ear measured after 72 hrs by ELISA relative to 24 hrs; format: functional; outline: as §4
RAW264.7 [9] = assay: Antiinflammatory activity in mouse RAW264.7 cells assessed as inhibition of LPS-induced MMP9 expression at 50 uM by Western blotting relative to control; format: functional; outline: as §3
Mus musculus [10] = species on record: Mus musculus; assay: Antihypersensitivity activity against TNCB-induced contact hypersensitivity in BALB/c mouse ear assessed as decrease IL4 levels at 0.5 mg/ear measured after 24 to 72 hrs by ELISA; format: functional, organism-based; outline: as §4
RAW264.7 [11] = assay: Antiinflammatory activity in mouse RAW264.7 cells assessed as inhibition of LPS-induced MMP9 expression at 100 uM by Western blotting relative to control; format: functional; outline: as §3
Mus musculus [12] = species on record: Mus musculus; assay: Antihypersensitivity activity against TNCB-induced acute contact hypersensitivity in BALB/c mouse ear assessed as inhibition of neutrophil infiltration by measuring MPO activity at 0.5 mg/ear measured after 72 hrs relative to control; format: functional
Outline: (§5)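 Female BALB/c mice were challenged on both ears with 10 μL 1% TNCB in acetone. Test compounds (0.5 mg/ear in EtOH–H2O 8:2) or dexamethasone (0.025 mg/ear in acetone) were applied topically at 30 min, 24 h and 48 h. Ear tissue was taken at 24 or 72 h and homogenized in phosphate buffer with 0.5% HTAB. MPO was read by TMB/H2O2, 3 min at 37 °C, A630. n ≥5 ear samples.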

Mus musculus [13] = species on record: Mus musculus; assay: Antihypersensitivity activity against TNCB-induced contact hypersensitivity in BALB/c mouse ear assessed as decrease TNFalpha levels at 0.5 mg/ear measured at 24 hrs by ELISA relative to control; format: functional; outline: as §4
Mus musculus [14] = species on record: Mus musculus; assay: Antihypersensitivity activity against TNCB-induced contact hypersensitivity in BALB/c mouse ear assessed as decreased COX2 expression at 0.5 mg/ear after at 72 hrs by Western blotting relative to control; format: functional
Mus musculus [15] = species on record: Mus musculus; assay: Antihypersensitivity activity against TNCB-induced contact hypersensitivity in BALB/c mouse ear assessed as decreased COX2 expression at 0.5 mg/ear after at 24 hrs by Western blotting relative to control; format: functional
Mus musculus [16] = species on record: Mus musculus; assay: Antihypersensitivity activity against TNCB-induced contact hypersensitivity in BALB/c mouse ear assessed as inhibition of MMP9 production at 0.5 mg/ear measured at 24 hrs by Western blot analysis relative to control; format: functional
[17] = Inhibition of NF-kappaB activation
Mus musculus [18] = assay: Antihypersensitivity activity against TNCB-induced atopic dermatitis in BALB/c mouse ear assessed as inhibition of ear thickness at 0.5 mg/ear applied topically three times per week 30 min TNCB post challenge measured on day 7 onwards; format: functional; outline: as §1
Mus musculus [19] = species on record: Mus musculus; assay: Antihypersensitivity activity against TNCB-induced acute contact hypersensitivity in BALB/c mouse ear assessed as inhibition of neutrophil infiltration by measuring MPO activity at 0.5 mg/ear measured after 22 days of repeated application of TNCB relative to control; format: functional
Outline: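 Repeated-challenge protocol in BALB/c mice: sensitized with 10 μL 0.3% TNCB in acetone on both inner ears at day −7, then 0.3% TNCB three times weekly over days 0–21. Ears were excised on day 22 and homogenized in 0.5% HTAB phosphate buffer. MPO was read by TMB/H2O2, 3 min at 37 °C, A630. n ≥5 ear samples.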

Mus musculus [20] = species on record: Mus musculus; assay: Antihypersensitivity activity against TNCB-induced acute contact hypersensitivity in BALB/c mouse ear assessed as inhibition of neutrophil infiltration by measuring MPO activity at 0.5 mg/ear measured after 24 hrs relative to control; format: functional; outline: as §5
Mus musculus [21] = species on record: Mus musculus; assay: Antihypersensitivity activity against TNCB-induced contact hypersensitivity in BALB/c mouse ear assessed as decrease cytokines levels at 0.025 mg/ear measured at 24 hrs by ELISA relative to control; format: functional; outline: as §4
Mus musculus [22] = species on record: Mus musculus; assay: Antihypersensitivity activity against TNCB-induced contact hypersensitivity in BALB/c mouse ear assessed as inhibition of MMP9 production at 0.025 mg/ear measured at 72 hrs by Western blot analysis relative to control; format: functional
Mus musculus [23] = species on record: Mus musculus; assay: Antihypersensitivity activity against TNCB-induced acute contact hypersensitivity in BALB/c mouse ear assessed as inhibition of neutrophil infiltration by measuring MPO activity at 0.025 mg/ear measured after 22 days of repeated application of TNCB relative to control; format: functional
Outline: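 Female BALB/c mice were sensitized with 10 μL 0.3% TNCB in acetone on both inner ear surfaces, then painted with 0.3% TNCB three times weekly through days 0–21. On day 22 ears were homogenized in 50 mM PBS with 0.5% HTAB. Supernatant was read with H2O2 and tetramethylbenzidine, 3 min at 37 °C, acid-stopped, A630. Reported as mean ± SEM of ≥5 ear samples.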

Mus musculus [24] = species on record: Mus musculus; assay: Antihypersensitivity activity against TNCB-induced acute contact hypersensitivity in BALB/c mouse ear assessed as inhibition of neutrophil infiltration by measuring MPO activity at 0.025 mg/ear measured after 24 to 72 hrs relative to control; format: functional; outline: as §5
Mus musculus [25] = assay: Antihypersensitivity against TNCB-induced contact hypersensitivity in BALB/c mouse ear assessed as inhibition of edema at 0.025 mg/ear applied […] after 30 mins, 24 hrs and 48 hrs of TNCB challenge measured after 24 hrs relative to control; format: functional
Outline: (§6)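 Female BALB/c mice, 7–9 weeks old, were challenged with 10 μL 1% TNCB in acetone per ear. Dexamethasone (20 μL, in acetone) was applied topically to both ears at 30 min, 24 h and 48 h after challenge. Thickness was taken by digital micrometer at 24 h or 72 h; edema is inflamed minus naive ear, with inhibition relative to control. Reported as mean ± SEM, ≥6 animals, Dunnett's test.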

Mus musculus [26] = species on record: Mus musculus; assay: Antihypersensitivity activity against TNCB-induced contact hypersensitivity in BALB/c mouse ear assessed as inhibition of MMP9 production at 0.025 mg/ear measured at 24 hrs by ELISA relative to control
Mus musculus [27] = species on record: Mus musculus; assay: Antihypersensitivity activity against TNCB-induced contact hypersensitivity in BALB/c mouse ear assessed as decreased COX2 expression at 0.025 mg/ear after at 24 hrs by Western blotting relative to control; format: functional
Mus musculus [28] = assay: Antihypersensitivity against TNCB-induced contact hypersensitivity in BALB/c mouse ear assessed as inhibition of edema at 0.025 mg/ear applied […] after 30 mins, 24 hrs and 48 hrs of TNCB challenge measured after 72 hrs relative to control; format: functional; outline: as §6
Mus musculus [29] = assay: Antihypersensitivity activity against TNCB-induced atopic dermatitis in BALB/c mouse ear assessed as inhibition of ear thickness at 0.025 mg/ear applied topically three times per week 30 min TNCB post challenge measured up to 25 days; format: functional, organism-based; settings: in the assay text read “up to 21 days” for “up to 25 days”; outline: as §1
Mus musculus [30] = species on record: Mus musculus; assay: Antihypersensitivity activity against TNCB-induced contact hypersensitivity in BALB/c mouse ear assessed as decreased COX2 expression at 0.025 mg/ear after at 72 hrs by Western blotting relative to control; format: functional

SMILES	inhibition (INH) (Mus musculus [3]) [%]	inhibition (RAW264.7 [4])	inhibition (INH) (Mus musculus [5]) [%]	inhibition (INH) (Mus musculus [6]) [%]	inhibition at 25 µM (RAW264.7 [7]) [%]	fold change (FC) (Mus musculus [8])	inhibition at 50 µM (RAW264.7 [9]) [%]	inhibition (Mus musculus [10])	inhibition at 100 µM (RAW264.7 [11]) [%]	inhibition (INH) (Mus musculus [13]) [%]	inhibition (INH) (Mus musculus [14]) [%]	inhibition (INH) (Mus musculus [15]) [%]	inhibition (INH) (Mus musculus [16]) [%]	also measured
CC(C)=CCc1cc(O)ccc1O[C@@H]1O[C@H](CO)[C@@H](O)[C@H](O)[C@H]1O	53	Dose-dependent effect	>50	60	10	2	72	inactive	86					inhibition (INH) (Mus musculus [1]): 30%; inhibition (INH) (Mus musculus [2]): 50%; inhibition (INH) (Mus musculus [12]): 43%
COC(=O)[C@]1(O)C[C@@H](OC(=O)/C=C/c2ccc(O)c(O)c2)[C@@H](O)[C@H](OC(=O)/C=C/c2ccc(O)c(O)c2)C1	45	Dose-dependent effect	>50	60	26	2	85	inactive	90	39	29	49	41	
O=C(/C=C/c1ccc(O)c(O)c1)O[C@@H]1C[C@](O)(C(=O)O)C[C@@H](OC(=O)/C=C/c2ccc(O)c(O)c2)[C@H]1O (relative stereo)	50	Dose-dependent effect	>50		20	2	42	inactive	97	53	20	44	66	inhibition [17]: Active; inhibition (INH) (Mus musculus [18]): > 40%; inhibition (INH) (Mus musculus [19]): 44%; inhibition (INH) (Mus musculus [20]): 20%
C[C@@H]1C[C@H]2[C@@H]3CCC4=CC(=O)C=C[C@]4(C)[C@@]3(F)[C@@H](O)C[C@]2(C)[C@@]1(O)C(=O)CO [DEXAMETHASONE]														inhibition (INH) (Mus musculus [21]): 50%; inhibition (INH) (Mus musculus [22]): 69%; inhibition (INH) (Mus musculus [23]): 78%; inhibition (INH) (Mus musculus [24]): 65%; inhibition (INH) (Mus musculus [25]): 78%; inhibition (INH) (Mus musculus [26]): 81%; inhibition (INH) (Mus musculus [27]): 48%; inhibition (INH) (Mus musculus [28]): 83%; inhibition (Mus musculus [29]): Active; inhibition (INH) (Mus musculus [30]): 43%
O=C(O[C@@H]1Cc2c(O)cc(O)cc2O[C@@H]1c1cc(O)c(O)c(O)c1)c1cc(O)c(O)c(O)c1 [EPIGALOCATECHIN GALLATE]					70		75		90					

Reference: ChEMBL document CHEMBL1938323, “Phenolic substances from Phagnalon rupestre protect against 2,4,6-trinitrochlorobenzene-induced contact hypersensitivity” (2011)
